For series [1], the target named is T1, Low molecular weight phosphotyrosine protein phosphatase (Homo sapiens, UniProt P24666).
T1 sequence (P24666 whole entry): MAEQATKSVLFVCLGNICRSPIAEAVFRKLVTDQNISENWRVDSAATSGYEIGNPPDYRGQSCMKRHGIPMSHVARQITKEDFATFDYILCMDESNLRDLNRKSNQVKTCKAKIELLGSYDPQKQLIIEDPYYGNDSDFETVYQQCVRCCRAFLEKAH
The series can be described thus: Inhibition of human recombinant LMW-PTP IF1 expressed in Escherichia coli TB1 using p-nitrophenylphosphate as substrate.

Series [2] is described as follows: Cytotoxicity against mouse C2C12 cells expressing PTP1B, TC-PTP, LMW-PTP and insulin receptor assessed as cell viability after 2 hrs by MTT assay. It counts as cell-based. Also on record: concentration or dose not given beside the values. Particulars: read-out: Activity. In short, it runs like this:
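C2C12 myoblasts differentiated 4 days in DMEM with 2% horse serum, serum-starved 20 h; myotubes then given MTT (0.5 mg/ml final) for 2 h at 37 °C, lysed in DMSO, formazan read at 570 nm; three replicates relative to control.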
(Tetrazolium dyes change colour on reduction, which living cells bring about.)

Series [3] is filed under the species Homo sapiens. Description: Selectivity ratio of IC50 for human recombinant LMW-PTP IF2 to IC50 for human recombinant LMW-PTP IF1.
The species entered for series [4] is Homo sapiens. Description: Selectivity ratio of IC50 for human recombinant LMW-PTP IF1 to IC50 for human recombinant PTP1B.
The target of series [5] is T2, Tyrosine-protein phosphatase non-receptor type 2 (Homo sapiens, UniProt P17706).
T2 sequence (P17706 whole entry): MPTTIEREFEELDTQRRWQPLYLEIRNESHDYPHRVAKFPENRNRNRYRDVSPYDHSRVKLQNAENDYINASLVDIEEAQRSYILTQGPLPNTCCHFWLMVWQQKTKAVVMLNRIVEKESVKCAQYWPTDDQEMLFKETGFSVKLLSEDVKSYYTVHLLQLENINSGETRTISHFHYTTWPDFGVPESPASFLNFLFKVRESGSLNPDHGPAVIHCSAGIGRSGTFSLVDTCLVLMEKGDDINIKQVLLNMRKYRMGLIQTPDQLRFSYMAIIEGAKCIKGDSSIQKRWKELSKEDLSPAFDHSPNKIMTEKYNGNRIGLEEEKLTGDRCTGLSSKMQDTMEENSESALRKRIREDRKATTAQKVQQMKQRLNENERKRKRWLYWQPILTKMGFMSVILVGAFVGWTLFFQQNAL
The series can be described thus: Inhibition of TC-PTP (unknown origin) purchased from New England Biolabs using p-nitrophenylphosphate as substrate.

The species entered for series [6] is Homo sapiens. The series can be described thus: Selectivity ratio of IC50 for human recombinant LMW-PTP IF2 to IC50 for human recombinant PTP1B.
The target of series [7] is T3, Tyrosine-protein phosphatase non-receptor type 1 (Homo sapiens) (UniProt P18031).
T3 sequence (whole entry): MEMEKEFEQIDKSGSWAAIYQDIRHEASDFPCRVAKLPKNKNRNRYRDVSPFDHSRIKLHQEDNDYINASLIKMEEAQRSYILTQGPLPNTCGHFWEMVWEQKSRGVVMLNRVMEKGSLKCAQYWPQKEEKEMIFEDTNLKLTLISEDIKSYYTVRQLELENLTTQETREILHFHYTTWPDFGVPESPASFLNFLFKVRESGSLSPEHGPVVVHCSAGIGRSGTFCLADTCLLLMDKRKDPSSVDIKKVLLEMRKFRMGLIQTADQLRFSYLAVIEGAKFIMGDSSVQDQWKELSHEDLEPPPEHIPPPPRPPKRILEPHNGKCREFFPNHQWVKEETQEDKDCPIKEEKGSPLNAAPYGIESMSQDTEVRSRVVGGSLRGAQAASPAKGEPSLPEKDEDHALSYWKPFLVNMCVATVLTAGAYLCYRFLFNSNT
Description: Partial reversible inhibition of human recombinant PTP1B expressed in Escherichia coli TB1 using p-nitrophenylphosphate as substrate assessed as residual activity at 25 times IC50 after 1 hr measured after 400 fold dilution. The gist of the method:
(§1)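 Reversibility: PTP1B preincubated 1 h at 37 °C with at least 25-fold […], DMSO in controls; mixture then diluted 400-fold in assay buffer and residual activity measured on p-nitrophenylphosphate; three replicates, mean ± SE.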

The target in series [8] is T4, Tyrosine-protein phosphatase non-receptor type 1 (Homo sapiens, UniProt P18031).
T4 sequence (P18031 whole entry): T3 sequence (whole entry)
Description: Inhibition of human recombinant PTP1B expressed in Escherichia coli TB1 using p-nitrophenylphosphate as substrate.

Series [9] has as its target T1, Low molecular weight phosphotyrosine protein phosphatase. The series can be described thus: Inhibition of human recombinant LMW-PTP IF2 expressed in Escherichia coli TB1 using p-nitrophenylphosphate as substrate.
Series [10] addresses T4, Tyrosine-protein phosphatase non-receptor type 1. The series can be described thus: Mixed type inhibition of human recombinant PTP1B expressed in Escherichia coli TB1 using p-nitrophenylphosphate as substrate by Double reciprocal plot analysis. The gist of the method:
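PTP1B (human, GST fusion from pGEX-2T in E. coli TB1, thrombin-cleaved, gel-filtered) assayed at 37 °C, pH 7.0 β,β-dimethylglutarate buffer with 1 mM EDTA and 5 mM DTT, p-nitrophenylphosphate at seven final concentrations (0.5–25 mM) with increasing inhibitor; KOH-stopped, A400. Inhibition type from double reciprocal plots; Ki from apparent Km vs inhibitor concentration; triplicate initial rates.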

The target in series [11] is T5, Tyrosine-protein phosphatase non-receptor type 1 (Mus musculus) (UniProt P35821).
T5 sequence (whole entry): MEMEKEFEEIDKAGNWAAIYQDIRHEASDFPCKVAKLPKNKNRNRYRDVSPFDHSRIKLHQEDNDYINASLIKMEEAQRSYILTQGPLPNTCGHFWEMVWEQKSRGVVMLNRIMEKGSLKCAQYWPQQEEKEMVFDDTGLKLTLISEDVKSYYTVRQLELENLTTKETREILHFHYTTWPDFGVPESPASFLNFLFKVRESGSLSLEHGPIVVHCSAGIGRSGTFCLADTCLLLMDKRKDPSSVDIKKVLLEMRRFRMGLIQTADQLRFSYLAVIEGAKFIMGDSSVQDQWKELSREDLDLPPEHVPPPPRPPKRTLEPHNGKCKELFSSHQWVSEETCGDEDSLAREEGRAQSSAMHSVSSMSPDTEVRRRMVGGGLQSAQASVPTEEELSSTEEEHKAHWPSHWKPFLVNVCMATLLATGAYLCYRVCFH
Description: Inhibition of PTP1B in mouse C2C12 cells assessed as increase of insulin receptor beta phosphorylation at 25 uM after 90 mins. It counts as cell-based. The gist of the method:
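Differentiated, 20 h serum-starved C2C12 myotubes exposed to 25 µM compound (DMSO 1.2% final) for 90 min at 37 °C, insulin 10 nM 30 min as positive control; lysates run on SDS-PAGE, Western blot for phospho-insulin receptor β with actin loading control, densitometry; three replicates, p<0.05 versus control.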

The target in series [12] is T3, Tyrosine-protein phosphatase non-receptor type 1 (Homo sapiens). The series can be described thus: Reversible inhibition of human recombinant PTP1B expressed in Escherichia coli TB1 using p-nitrophenylphosphate as substrate assessed as residual activity at 25 times IC50 after 1 hr measured after 400 fold dilution. In short, it runs like this: as §1
The target of series [13] is T5, Tyrosine-protein phosphatase non-receptor type 1 (Mus musculus). Description: Inhibition of PTP1B in mouse C2C12 cells assessed as increase of 2-deoxy-D-1,2-[3H]-glucose at 25 uM after 90 mins by beta-scintillation counting. It counts as cell-based. In short, it runs like this:
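Serum-starved differentiated C2C12 myotubes treated 90 min with 25 µM compound (1.2% DMSO) or 30 min with 10 nM insulin, then 0.1 µCi 2-deoxy-D-[1,2-3H]glucose in Ringer-Hepes for 15 min at 37 °C; cold PBS wash, 0.2 M NaOH lysis, scintillation counting normalized to Bradford protein; three replicates.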

For series [14], the species on record is Homo sapiens. Description: Selectivity ratio of IC50 for TC-PTP (unknown origin) to IC50 for human recombinant PTP1B. In short, it runs like this:
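Commercial T-cell PTP assayed on p-nitrophenylphosphate at 37 °C, pH 7.0 β,β-dimethylglutarate buffer with 1 mM EDTA and 5 mM DTT; stopped with 1 M KOH, absorbance at 400 nm; IC50 from ratio of activity with and without inhibitor versus inhibitor concentration. Ratio lines pair this with recombinant human PTP1B measured the same way.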

SMILES strings stand for the structures. Calls of active or inactive are those of the source. The rule behind the calls is not given here.

As for `COc1ccc(/C=C2\S/C(=N\c3ccccc3)N(Cc3ccc(C(=O)O)cc3)C2=O)cc1OCc1ccccc1`, the 50% inhibitory concentration (IC50) – broadly, the point on the concentration scale where inhibition reaches its midpoint – was 9.1 µM in series [1], 4 µM in [5], 3.9 µM in series [8] and greater than 50 µM in [9]. The viability at 2 h in series [2] is no less than 80%. Besides, the Ratio IC50 in series [3], in series [4] and in [6] was greater than 2 throughout. Also, in series [7], the Activity came out at 50%.

Take `COc1cc(/C=C2\S/C(=N\c3ccccc3)N(Cc3ccc(C(=O)O)cc3)C2=O)ccc1OCCc1ccccc1`: the 50% inhibitory concentration (IC50) is 10.7 µM in [1], 3.4 µM in [5], 2.8 µM in series [8] and 19.7 µM in series [9]. The viability at 2 h in [2] was no less than 80%. In addition, the Ki (in general, a measure of affinity in units of concentration, obtained from inhibition or displacement) in [10] is 1.5 µM. For the same compound, the Ratio IC50 in series [3], in series [4] and in [6] was greater than 2 in each case. Further, in [11], the inhibition entry was “Active”. Further, the Activity in series [12] was determined as 80%.

With `O=C(O)c1ccc(CN2C(=O)/C(=C/c3ccc(OCc4ccccc4)c(F)c3)S/C2=N\c2ccccc2)cc1`, the IC50 in series [1] amounted to 3.3 µM; in series [5], 0.8 µM; in series [8] it was 2.2 µM; in series [9], 15.5 µM. The viability at 2 h in series [2] is no less than 80%. Besides, the Ratio IC50 in series [3], in series [4] and in series [6] was greater than 2 each time. Moreover, the inhibition result in [11] and in series [13] was “Active” each time. In addition, in series [7], the Activity worked out at 50%.

For `COc1ccc(/C=C2\SC(=O)N(Cc3ccc(C(=O)O)cc3)C2=O)cc1OCc1ccccc1`, the Ratio IC50 in series [14] was 2; in [3], greater than 2; in series [4], greater than 2; in [6], greater than 2. Besides, the IC50 in [1] was 22.3 µM; in series [5], 12.7 µM; in [8], 4 µM; in [9], greater than 50 µM. The viability at 2 h in series [2] was no less than 80%. Further, the inhibition result in series [11] is “Active”. In addition, the Activity in [12] amounted to 80%.

With `COc1cc(/C=C2\SC(=O)N(Cc3ccc(C(=O)O)cc3)C2=O)ccc1OCc1ccccc1`, the half-inhibitory concentration (IC50) in [1] is 10.3 µM; in [5], 3.5 µM; in [8], 4.6 µM; in series [9], greater than 50 µM. Also, the viability at 2 h in [2] is no less than 80%. For the same compound, the Ratio IC50 in series [3], in series [4] and in series [6] was greater than 2 in each case. In [11], the inhibition entry is “Active”. For the same compound, the Activity in series [12] came out at 80%.

On to `O=C(O)c1ccc(CN2C(=O)S/C(=C\c3cccc(OCCc4ccccc4)c3)C2=O)cc1`, for which the IC50 is 20.1 µM in series [1], 7.3 µM in series [5], 9.5 µM in series [8] and greater than 50 µM in series [9]. Further, the viability at 2 h in series [2] was determined as 60%. Moreover, the Ratio IC50 in series [3], in series [4] and in [6] was greater than 2 each time. For the same compound, the Activity in series [12] was 80%. The inhibition entry in [13] is “Active”.

For `COc1cc(/C=C2\S/C(=N\c3ccccc3)N(Cc3ccc(C(=O)O)cc3)C2=O)ccc1OCc1ccccc1`, the Ratio IC50 is 2 in series [14], greater than 2 in series [3], greater than 2 in [4] and greater than 2 in series [6]. In addition, the IC50 stood at 4.5 µM in series [1], 5.1 µM in series [5], 1.6 µM in series [8] and 10 µM in series [9]. The viability at 2 h in series [2] is no less than 80%. Further, the Activity in series [12] stood at 80%. In series [13], the inhibition result is “inactive”.

In the case of `O=C(O)c1ccc(CN2C(=O)/C(=C/c3cccc(OCCc4ccccc4)c3)S/C2=N\c2ccccc2)cc1`, the half-inhibitory concentration (IC50) in [1] came out at 10.9 µM; in series [5] it was 1.9 µM; in [8], 4.6 µM; in series [9], 26.8 µM. Also, in series [2], the viability at 2 h was no less than 80%. Besides, the Ratio IC50 in series [3], in series [4] and in series [6] was greater than 2 in each case. Moreover, the Activity in series [7] is 50%. Also, the inhibition entry in series [13] was “inactive”.

Consider `COc1ccc(/C=C2\SC(=O)N(Cc3ccc(C(=O)O)cc3)C2=O)cc1OCCc1ccccc1`, for which the concentration for half-maximal inhibition (IC50) in [1] was greater than 50 µM; in series [5] it was 16.9 µM; in series [8], 24.6 µM; in [9] it was greater than 50 µM. Also, the viability at 2 h in series [2] is no less than 80%. For the same compound, the Ratio IC50 in series [3] was greater than 2. In addition, the inhibition result in series [11] was “Active”. For the same compound, the Activity in series [12] amounted to 80%.

`O=C(O)c1ccc(CN2C(=O)S/C(=C\c3ccc(OCc4ccccc4)c(F)c3)C2=O)cc1`: the IC50 was 34.3 µM in series [1], 10.8 µM in series [5], 7.5 µM in series [8] and greater than 50 µM in series [9]. The viability at 2 h in series [2] was no less than 80%. Further, the Ratio IC50 in series [3], in series [4] and in series [6] was greater than 2 throughout. The inhibition entry in series [11] is “Active”. Besides, the Activity in series [12] came out at 80%.

(Values after ChEMBL document CHEMBL3098122, “Synthesis, biological activity and structure-activity relationships of new benzoic acid-based protein tyrosine phosphatase inhibitors endowed with insulinomimetic effects in mouse C2C12 skeletal muscle cells” (Eur J Med Chem, 2014).)
